The test system of data set [1] is THP-1. Kind of data set: Antiinflammatory activity in LPS-stimulated human THP1 cells assessed as inhibition of TNFalpha formation at 1 uM pretreated 30 mins before LPS challenge measured after 24 hrs by ELISA. Also noted: scale not given: the % may be the effect or the level left. Type of data set: functional. Put shortly: (§1)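 PMA-differentiated human THP-1 cells in RPMI 1640 with 10% FBS, penicillin and streptomycin. Compound or vehicle (0.5% DMSO) was added for 30 min at 37 °C, then E. coli 0127:B8 LPS. Cells were incubated 24 h at 37 °C, 5% CO2. Supernatant TNF-α and IL-6 were measured by ELISA. Percent inhibition of release was calculated versus control.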
For orientation: An ELISA detects its analyte on a solid surface through an enzyme-linked reagent.

Data set [2] relates to THP-1. Kind of data set: Antiinflammatory activity in LPS-stimulated human THP1 cells assessed as inhibition of IL6 formation at 10 uM pretreated 30 mins before LPS challenge measured after 24 hrs by ELISA. The data set is classed as functional. Also noted: scale not given: the % may be the effect or the level left. Put shortly: as §1
Data set [3] concerns Radical scavenging activity. The data set is described as follows: Antioxidant activity assessed as DPPH free radical scavenging activity at 1 uM after 2 mins by spectrophotometry. The data set is classed as functional.
For data set [4], the system named is Radical scavenging activity. The data set is described as follows: Antioxidant activity assessed as DPPH free radical scavenging activity at 1 mM after 20 mins by spectrophotometry. On the technique in general: Loss of DPPH colour is used to gauge radical scavenging.
The subject of data set [5] is Radical scavenging activity. The data set is described as follows: Antioxidant activity assessed as DPPH free radical scavenging activity at 1 uM after 10 mins by spectrophotometry. The data set is classed as functional.
Data set [6] is described as follows: Cytotoxicity against LPS-stimulated human THP-1 cells at 10 uM after 24 hrs by CCK-8 assay. The conditions noted are these: THP-1, 24 h.
Data set [7] concerns Radical scavenging activity. The data set is described as follows: Antioxidant activity assessed as DPPH free radical scavenging activity at 1 uM after 8 mins by spectrophotometry. The data set is classed as functional.
Data set [8] has as its system THP-1. Kind of data set: Antiinflammatory activity in LPS-stimulated human THP1 cells assessed as inhibition of TNFalpha formation at 10 uM pretreated 30 mins before LPS challenge measured after 24 hrs by ELISA. Type of data set: functional. Also on record: scale not given: the % may be the effect or the level left. In a few lines: as §1
The subject of data set [9] is Radical scavenging activity. Kind of data set: Antioxidant activity assessed as DPPH free radical scavenging activity at 1 uM after 6 mins by spectrophotometry. The data set is classed as functional.
Data set [10] relates to THP-1. The data set is described as follows: Antiinflammatory activity in LPS-stimulated human THP1 cells assessed as inhibition of IL6 formation at 1 uM pretreated 30 mins before LPS challenge measured after 24 hrs by ELISA. The data set is classed as functional. Also noted: scale not given: the % may be the effect or the level left. Put shortly: as §1
Data set [11] relates to Radical scavenging activity. Kind of data set: Antioxidant activity assessed as DPPH free radical scavenging activity at 1 uM after 4 mins by spectrophotometry. The data set is classed as functional.

In ChEMBL document CHEMBL1156322, “Synthesis and biological evaluation of nitrogen-containing benzophenone analogues as TNF-alpha and IL-6 inhibitors with antioxidant activity” (Bioorg Med Chem Lett, 2010) one finds Activity data, which are given here for three compounds.

Turning to `C[C@@H]1C[C@H]2[C@@H]3CCC4=CC(=O)C=C[C@]4(C)[C@@]3(F)[C@@H](O)C[C@]2(C)[C@@]1(O)C(=O)CO` [DEXAMETHASONE], in the data set on THP-1 [1], the Activity is given as 73%.

As for `COc1cc(OC)c(C(=O)c2cccc(F)c2)c(O)c1CN1CCN(C)CC1`, the Activity in the data set with THP-1 [2] turned out to be 97%; in data set [3], 9.5%; in data set [4], 40.4%; in data set [5], 22.6%; in data set [6], 22%; in [7] it was 19.4%. Besides, the Activity with THP-1 [8] came to 54%; in [9], 18.5%; in the data set with THP-1 [10], 47%; in data set [11], 15.8%.

As to `COc1cc(OC)c(C(=O)c2ccccc2Br)c(O)c1CN1CCN(C)CC1`, the Activity amounted to 81% in the data set on THP-1 [2]; 3.2% in data set [3]; 13.5% in [4]; 7.59% in [5]; 23% in data set [6]; 6.8% in [7]. Besides, the Activity was determined as 20% in the data set on THP-1 [8], 4.5% in data set [9], 9% with THP-1 [10] and 3.95% in [11].
